According to ChEMBL document CHEMBL4673249, “Anticancer Effects of Honokiol via Mitochondrial Dysfunction Are Strongly Enhanced by the Mitochondria-Targeting Carrier Berberine” (J Med Chem, 2020):
The source made the active and inactive calls. The calls are words filed in the database; no cut-off is given here.

Tests used:
[1] = test system: HepG2; test: Induction of cell death in human HepG2 cells at 3 uM after 12 hrs in presence of Nec-1 by MTT assay; type: functional, cell-based
In short: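 HepG2 cells pretreated with Nec-1 (30 μM) for 2 h, then given 3 μM. Viability measured by MTT with absorbance read at 570 nm.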

[2] = Drug localization n human HepG2 cells mitochondria by MitoTracker staining based confocal microscopic analysis; type: ADME
In short: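 HepG2 cells in glass-bottom dishes were exposed to compound, then stained with 150 nM MitoTracker Red CMXRos for 20 min. Compound's own blue fluorescence imaged against the red mitochondrial signal by confocal microscopy.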

[3] = test system: HepG2; test: Induction of morphological changes in human HepG2 cells assessed as accumulation of vacuoles at 3 uM after 24 hrs in presence of CQ by microscopic method; type: functional, cell-based
In short: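 HepG2 cells given 3 μM compound for 24 h with chloroquine (10 μM) or 3-methyladenine (1 mM). Vacuolization and viability examined, viability by MTT.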

[4] = test system: HepG2; test: Potency index, ratio of HN IC50 to test compound IC50 for antiproliferative activity against human HepG2 cells; type: functional
In short: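 MTT assay after 48 h drug exposure. Cells seeded overnight, MTT (5 mg/mL stock) added for 4 h at 37 °C, formazan dissolved in DMSO, absorbance read at 570 nm. IC50 taken from viability, repeated in triplicate, and the IC50 ratio calculated.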

[5] = test system: HepG2; test: Induction of morphological changes in human HepG2 cells assessed as effect on number of vacuoles at 3 uM after 24 hrs in presence of z-VAD-fmk by microscopic analysis; type: functional, cell-based
In short: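 HepG2 cells preincubated with or without z-VAD-fmk (20 μM, 2 h), then treated with 3 μM compound. Vacuole number and size judged from optical microscopy images.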

[6] = test system: HepG2; test: Induction of apoptosis in human HepG2 cells assessed as necrotic cells at 4 uM after 24 hrs by annexin V/propidium iodide staining based flow cytometric analysis (reference value: 0.11%); type: functional
[7] = test system: HepG2; test: Induction of apoptosis in human HepG2 cells assessed as necrotic cells at 4 uM after 24 hrs in presence of z-VAD-fmk by annexin V/propidium iodide staining based flow cytometric analysis (reference value: 0.12%); type: functional
[8] = test system: HepG2; test: Induction of apoptosis in human HepG2 cells assessed as necrotic cells at 2 uM after 24 hrs by annexin V/propidium iodide staining based flow cytometric analysis (reference value: 0.11%); type: functional
[9] = test system: HepG2; test: Induction of apoptosis in human HepG2 cells assessed as early apoptotic cells at 4 uM after 24 hrs in presence of z-VAD-fmk by annexin V/propidium iodide staining based flow cytometric analysis (reference value: 0.86%); type: functional
[10] = test system: HepG2; test: Induction of apoptosis in human HepG2 cells assessed as accumulation of AIF in cytoplasm at 4 uM after 24 hrs by immunofluorescence assay; type: functional, cell-based
In short: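 HepG2 cells in glass-bottom dishes given 4 μM for 24 h. Fixed in methanol:acetone (1:1) for 10 min, blocked with 5% BSA for 1 h at room temperature. Anti-AIF antibody applied overnight at 4 °C, then Alexa Fluor 594 secondary; nuclei stained with DAPI. Imaged by confocal microscopy.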

[11] = test system: HepG2; test: Induction of cell death in human HepG2 cells at 3 uM after 24 hrs in presence of CQ by MTT assay; type: functional, cell-based
In short: (§1)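 HepG2 cells given 3 μM for 24 h together with CQ (10 μM) or 3-MA (1 mM). Viability measured by MTT with absorbance read at 570 nm.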

[12] = test system: HepG2; test: Induction of cell death in human HepG2 cells at 3 uM after 24 hrs in presence of 3-MA by MTT assay; type: functional, cell-based; in short: as §1
[13] = test system: HepG2; test: Induction of mitochondrial morphological changes in human HepG2 cells assessed as dilation of mitochondria by measuring vacuoles at 3 uM measured up to 30 hrs […] by TEM analysis; type: functional, cell-based; settings: time hrs <=30
In short: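 HepG2 cells given 3 μM for 15 h or 30 h, then fixed in 2.5% glutaraldehyde at 4 °C overnight. Dehydrated through graded alcohols, embedded in resin and examined by transmission electron microscopy.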

[14] = Drug uptake in human HepG2 cells mitochondria at 5 uM after 12 hrs by HPLC analysis; type: ADME; settings: hepg2, 12 h
In short: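 HepG2 cells given 5 μM for 12 h, then homogenized in mitochondrial extraction reagent. Spun at 600 g, 4 °C, 10 min; supernatant spun again at 11000 g, 4 °C, 10 min, and the pellet taken as mitochondria. Drug content by HPLC on a C18 column with methanol–0.1% acetic acid (80:20), detection at 265 nm. Run thrice.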

[15] = test system: HepG2; test: Induction of apoptosis in human HepG2 cells assessed as viable cells at 4 uM after 24 hrs in presence of z-VAD-fmk by annexin V/propidium iodide staining based flow cytometric analysis (reference value: 92.8%); type: functional; settings: read-out: Activity
[16] = test system: HepG2; test: Induction of apoptosis in human HepG2 cells assessed as early apoptotic cells at 1 uM after 24 hrs by annexin V/propidium iodide staining based flow cytometric analysis (reference value: 1.29%); type: functional
[17] = test system: HT-29; test: Induction of morphological changes in human HT29 cells assessed as accumulation of cytoplasmic vacuoles at 4 uM after 24 hrs by optical microscopic method; type: functional, cell-based
In short: (§2)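 Cells grown at 37 °C, 5% CO2 in media with 10% FBS and penicillin/streptomycin, then treated with compound. Cytoplasmic vacuoles judged by optical microscopy. Time course at 4 μM, or 10 h exposure across increasing concentrations.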

[18] = test system: HepG2; test: Induction of ROS generation in human HepG2 cells at 2 uM measured up to 24 hrs by DCFH-DA staining based flow cytometric analysis; type: functional, cell-based; settings: time hrs <=24
In short: (§3)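 HepG2 cells treated for the stated time, then loaded with 10 μM DCFH-DA in FBS-free medium for 30 min in the dark. Washed twice with PBS, trypsinized, pelleted at 1200 rpm for 5 min, resuspended in PBS and read by flow cytometry. Kit Rosup reagent served as positive agent.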

[19] = test system: HepG2; test: Induction of apoptosis in human HepG2 cells assessed as late apoptotic cells at 4 uM after 24 hrs in presence of z-VAD-fmk by annexin V/propidium iodide staining based flow cytometric analysis (reference value: 6.21%); type: functional
[20] = test system: HepG2; test: Induction of apoptosis in human HepG2 cells after 24 hrs by annexin V/propidium iodide staining based flow cytometric analysis; type: functional, cell-based; settings: dose 1-4 µM
[21] = test system: HepG2; test: Induction of ROS generation in human HepG2 cells after 24 hrs by DCFH-DA staining based flow cytometric analysis; type: functional, cell-based; in short: as §3
[22] = test system: HepG2; test: Induction of morphological changes in human HepG2 cells assessed as accumulation of cytoplasmic vacuoles at 4 uM after 24 hrs by optical microscopic method; type: functional, cell-based; in short: as §2
[23] = test system: A2780; test: Antiproliferative activity against human A2780 cells assessed as reduction in cell viability after 48 hrs by MTT assay; type: functional, cell-based; settings: A2780, 48 h
In short: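 Cell lines grown at 37 °C in 5% CO2: A2780, A549, HL7702 and PC3 in RPMI 1640; HT29 in McCoy's 5A; HepG2 and PANC-1 in DMEM; all media with 10% FBS and penicillin/streptomycin. Cells seeded and left overnight, then exposed to compound for 48 h. MTT (5 mg/mL solution) added for 4 h at 37 °C, formazan dissolved in DMSO, absorbance read at 570 nm. IC50 taken from viability; run in triplicate.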

For `C=CCc1ccc(O)c(-c2ccc(OCCCCCc3c4[n+](cc5c(OC)c(OC)ccc35)CCc3cc5c(cc3-4)OCO5)c(CC=C)c2)c1.[I-]`, the Activity [1] was “Active”, the Drug uptake [2] was “Active” and the Activity [3] was “Active”. The “Ratio IC50” value [4] was 14.6, the Activity [5] was “inactive” and the Activity [6] was 0.41%. For the same molecule, the Activity [7] was 0.57%, the Activity [8] was 0.13% and the Activity [9] was 6.59%. The Activity [10] was “Active”, the Activity [11] was “Active” and the Activity [12] was “Active”. The Activity [13] was “Active”, the Drug uptake [14] was 66.3 µM and the viability at 4 µM [15] was 73%. The Activity [16] was 3.27%, the Activity [17] was “Active” and the Activity [18] was “Active”. The Activity [19] was 19.9%, the Activity [20] was “Dose-dependent effect” and the Activity [21] was “Dose-dependent effect”. For the same molecule, the Activity [22] was “Active” and the IC50 [23] was 2220 nM.
